# Experimental data from ChEMBL document CHEMBL1145811, “Synthesis and antibacterial activity of a novel series of acylides: 3-O-(3-pyridyl)acetylerythromycin A derivatives” (J Med Chem, 2003).
# Assays:
# Streptococcus pneumoniae [1] = experiment: In vitro minimum inhibitory concentration for antibacterial activity against Streptococcus pneumoniae 210 (efflux-resistant strain encoded by the mef(A) gene); assay type: functional
# Procedure, shortened: (§1)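 Agar dilution MIC determined by the Japan Society of Chemotherapy standard method for aerobic bacteria.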
# Haemophilus influenzae [2] = experiment: In vitro minimum inhibitory concentration for antibacterial activity against Haemophilus influenzae ATCC 43095 (ampicillin-susceptible strain that does not produce beta-lactamase); assay type: functional; procedure, shortened: as §1
# Streptococcus pneumoniae [3] = experiment: In vitro minimum inhibitory concentration for antibacterial activity against Streptococcus pneumoniae 211 (MLSb-resistant strain encoded by the erm(B) gene); assay type: functional; procedure, shortened: as §1
# Mus musculus [4] = experiment: Effective dose in vivo, in mouse inoculated intraperitoneally with 1.47*10e3 CFU of erythromycin susceptible strain Streptococcus pneumoniae IID553; assay type: functional; details: ip
# Procedure, shortened: (§2)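 Mouse protection test: mice were infected intraperitoneally with erythromycin-susceptible S. aureus Smith or S. pneumoniae IID553. Compounds were given orally 1 h after inoculation.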
# Mus musculus [5] = experiment: Effective dose in vivo, in mouse inoculated intraperitoneally with 5.80*10e7 CFU of erythromycin susceptible strain Staphylococcus aureus Smith; assay type: functional; details: ip; procedure, shortened: as §2
# Streptococcus pneumoniae [6] = experiment: In vitro minimum inhibitory concentration for antibacterial activity against erythromycin susceptible strain Streptococcus pneumoniae IID553; assay type: functional
# Staphylococcus aureus [7] = experiment: In vitro minimum inhibitory concentration for antibacterial activity against erythromycin-susceptible strain Staphylococcus aureus […]; assay type: functional
# Procedure, shortened: (§3)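 MIC by agar dilution following the Japan Society of Chemotherapy standard method for aerobic bacteria. S. aureus 209P-JC and S. pneumoniae IID553 are erythromycin-susceptible strains.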
# Streptococcus pneumoniae [8] = experiment: In vitro minimum inhibitory concentration for antibacterial activity against erythromycin-susceptible strain Streptococcus pneumoniae IID553; assay type: functional; procedure, shortened: as §3
# Staphylococcus aureus [9] = experiment: In vitro minimum inhibitory concentration for antibacterial activity against Staphylococcus aureus B1 (inducibly MLSb-resistant strain encoded by the erm(C) gene); assay type: functional; procedure, shortened: as §1
# Staphylococcus aureus [10] = experiment: In vitro minimum inhibitory concentration for antibacterial activity against erythromycin susceptible strain Staphylococcus aureus Smith; assay type: functional
# Staphylococcus aureus [11] = experiment: In vitro minimum inhibitory concentration for antibacterial activity against Staphylococcus aureus SR138 (constitutively MLSb-resistant strain encoded by the erm(A) gene); assay type: functional; procedure, shortened: as §1
# Haemophilus influenzae [12] = experiment: In vitro minimum inhibitory concentration for antibacterial activity against Haemophilus influenzae ATCC 33533 (ampicillin-resistant strain that produces beta-lactamase); assay type: functional; procedure, shortened: as §1
# [13] = Maximum concentration in the serum of mice following a single oral dose of 10 mg/kg (data represent mean in 3 mice); assay type: ADME, organism-based; set-up: dose 10 mg/kg, route oral; details: mouse
# Procedure, shortened: (§4)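 Mice received a single 10 mg/kg oral dose. Serum and lung were sampled for drug levels. Cmax is in µg/mL and AUC over 0–8 h is in µg·h/mL. Values are the mean of three mice.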
# [14] = Maximum concentration in the lung of mice following a single oral dose of 10 mg/kg (data represent mean in 3 mice); assay type: ADME, organism-based; set-up: dose 10 mg/kg, route oral; details: mouse; procedure, shortened: as §4
# Mus musculus [15] = experiment: Survival rate of mouse inoculated intraperitoneally with 5.05*10e7 CFU of erythromycin-susceptible strain Streptococcus pneumoniae IID553 after treatment with 3 mg of compound; assay type: functional
# Procedure, shortened: (§5)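 Mouse protection test: mice were infected intraperitoneally with 5.05 × 10^7 CFU/mouse, then given the macrolide orally 1 h after inoculation. Survival was recorded as the read-out.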
# [16] = Area under the curve was determined for the compound from the lung of mice following a single oral dose of 10 mg/kg (data represent mean in 3 mice); assay type: ADME, organism-based; set-up: dose 10 mg/kg, route oral; details: mouse, read-out: AUC 0-8; procedure, shortened: as §4
# Mus musculus [17] = experiment: Survival rate of mouse inoculated intraperitoneally with 5.05*10e7 CFU of erythromycin-susceptible strain Streptococcus pneumoniae IID553 after treatment with 0.3 mg of compound; assay type: functional; procedure, shortened: as §5
# [18] = Area under the curve was determined for the compound from the serum of mice following a single oral dose of 10 mg/kg (data represent mean in 3 mice); assay type: ADME, organism-based; set-up: dose 10 mg/kg, route oral; details: mouse, read-out: AUC 0-8; procedure, shortened: as §4
# Mus musculus [19] = experiment: Effective dose in vivo, in mouse inoculated intraperitoneally with 7.05*10e2 CFU of erythromycin susceptible strain Streptococcus pneumoniae IID553; assay type: functional; details: ip; procedure, shortened: as §2
# Mus musculus [20] = experiment: Effective dose in vivo, in mouse inoculated intraperitoneally with 5.09*10e7 CFU of erythromycin susceptible strain Staphylococcus aureus Smith; assay type: functional; details: ip; procedure, shortened: as §2
Structure (SMILES),MIC (Streptococcus pneumoniae [1]) [µg/mL],MIC (Haemophilus influenzae [2]) [µg/mL],MIC (Streptococcus pneumoniae [3]) [µg/mL],ED50 (Mus musculus [4]) [mg/kg],ED50 (Mus musculus [5]) [mg/kg],MIC (Streptococcus pneumoniae [6]) [µg/mL],MIC (Staphylococcus aureus [7]) [µg/mL],MIC (Streptococcus pneumoniae [8]) [µg/mL],MIC (Staphylococcus aureus [9]) [µg/mL],MIC (Staphylococcus aureus [10]) [µg/mL],MIC (Staphylococcus aureus [11]) [µg/mL],MIC (Haemophilus influenzae [12]) [µg/mL],Cmax [13] [ng/mL],Cmax [14] [ng/mL],Survival rate (Mus musculus [15]) [%],AUC [16] [ng·h/mL],Survival rate (Mus musculus [17]) [%],AUC [18] [ng·h/mL],ED50 (Mus musculus [19]) [mg/kg],ED50 (Mus musculus [20]) [mg/kg]
CC[C@H]1OC(=O)[C@H](C)[C@@H](OC(=O)Cc2cccnc2)[C@H](C)[C@@H](OC2O[C@H](C)C[C@H](N(C)C)[C@H]2O)[C@@](C)(OC)C[C@@H](C)C(=O)[C@H](C)[C@H]2OC(=O)O[C@@]21C (some centres undefined),0.2,3.13,> 100,51.1,17.5,0.05,0.2,0.05,0.39,0.2,> 100,3.13,–,–,–,–,–,–,–,–
CC[C@H]1OC(=O)[C@H](C)[C@@H](OC(=O)Cc2cccnc2)[C@H](C)[C@@H](OC2O[C@H](C)C[C@H](N(C)C)[C@H]2O)[C@@](C)(OC)C[C@@H](C)C(=O)[C@H](C)[C@H]2NC(=O)O[C@@]21C (some centres undefined),0.1,3.13,> 100,17.5,6.99,0.05,0.05,0.05,0.39,0.2,> 100,3.13,–,–,–,–,–,–,–,–
CC[C@H]1OC(=O)[C@H](C)[C@@H](OC(=O)Cc2cccnc2)[C@H](C)[C@@H](OC2O[C@H](C)C[C@H](N(C)C)[C@H]2O)[C@@]2(C)C[C@@H](C)[C@H](OC(=O)O2)[C@H](C)[C@H]2OC(=O)O[C@@]21C (some centres undefined),0.1,0.78,100,–,–,–,0.1,0.025,0.2,–,> 100,0.78,120,1350,90,2460,30,230,–,–
CC[C@H]1OC(=O)[C@H](C)[C@@H](O[C@H]2C[C@@](C)(OC)[C@@H](O)[C@H](C)O2)[C@H](C)[C@@H](O[C@@H]2O[C@H](C)C[C@H](N(C)C)[C@H]2O)[C@](C)(O)C[C@@H](C)CN(C)[C@H](C)[C@@H](O)[C@]1(C)O [AZITHROMYCIN],0.78,1.56,> 100,–,–,0.1,0.39,0.1,> 100,0.78,> 100,1.56,–,–,100,–,50,–,13.9,15.7
CC[C@H]1OC(=O)[C@H](C)[C@@H](O[C@H]2C[C@@](C)(OC)[C@@H](O)[C@H](C)O2)[C@H](C)[C@@H](O[C@@H]2O[C@H](C)C[C@H](N(C)C)[C@H]2O)[C@](C)(OC)C[C@@H](C)C(=O)[C@H](C)[C@@H](O)[C@]1(C)O [CLARITHROMYCIN],0.78,6.25,> 100,13.5,7.6,0.025,0.1,0.05,> 100,0.2,> 100,3.13,1210,14100,100,30400,50,1310,–,–
CC[C@H]1OC(=O)[C@H](C)[C@@H](O[C@H]2C[C@@](C)(OC)[C@@H](O)[C@H](C)O2)[C@H](C)[C@@H](O[C@@H]2O[C@H](C)C[C@H](N(C)C)[C@H]2O)[C@](C)(O)C[C@@H](C)C(=O)[C@H](C)[C@@H](O)[C@]1(C)O [ERYTHROMYCIN],–,–,–,–,–,0.1,–,–,–,0.2,–,–,–,–,–,–,–,–,111,56.6
